Consider one compound from ChEMBL document CHEMBL4177770, “Discovery of MK-6169, a Potent Pan-Genotype Hepatitis C Virus NS5A Inhibitor with Optimized Activity against Common Resistance-Associated Substitutions” (J Med Chem, 2018).

Data set [1] addresses T1, Nonstructural protein 5A (Hepatitis C virus) (UniProt Q5L478).
T1 sequence (whole entry): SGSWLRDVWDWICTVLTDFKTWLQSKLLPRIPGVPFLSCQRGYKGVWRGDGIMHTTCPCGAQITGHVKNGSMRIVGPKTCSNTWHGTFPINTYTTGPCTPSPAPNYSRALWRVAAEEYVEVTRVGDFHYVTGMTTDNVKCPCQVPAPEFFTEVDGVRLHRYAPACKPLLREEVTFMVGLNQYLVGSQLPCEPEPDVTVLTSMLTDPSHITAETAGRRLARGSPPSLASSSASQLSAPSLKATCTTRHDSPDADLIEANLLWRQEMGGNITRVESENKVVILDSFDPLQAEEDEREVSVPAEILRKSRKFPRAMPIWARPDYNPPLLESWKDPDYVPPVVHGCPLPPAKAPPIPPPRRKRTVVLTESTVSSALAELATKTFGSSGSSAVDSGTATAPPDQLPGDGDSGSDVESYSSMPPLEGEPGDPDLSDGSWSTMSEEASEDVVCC
As to the kind of experiment: Inhibition of NS5A in HCV genotype 1b infected in HuH7 replicon cells assessed as decrease in viral replication after 3 days by RT-PCR method. The settings on record: Hepatitis C virus subtype 1b. The format is cell-based. Background: A replicon is a self-replicating genome or part of one, used to study replication in cells.

The target of data set [2] is T1, Nonstructural protein 5A (Hepatitis C virus). As to the kind of experiment: Inhibition of NS5A L31M mutant in HCV genotype 2b infected in HuH7 replicon cells assessed as decrease in viral replication after 3 days by RT-PCR method. It is filed as cell-based. The note with it: Hepatitis C virus subtype 2b.
A short description of data set [3]: Cmax in Wistar Han rat at 100 mg/kg, po by LC/MS method. On the set-up: dose 100 mg/kg, route oral. It is filed as ADME, organism-based. The settings on record: in vivo. In a few lines: (§1)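 Single rising oral dose study in fed male Wistar Han rats, dosed PO in 10% TWEEN at the indicated doses. Plasma was obtained by centrifuging the blood, and compound levels were determined by LC/MS.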

Data set [4] is described as follows: Tmax in Wistar Han rat at 100 mg/kg, po by LC/MS method. It is filed as ADME, organism-based. The settings on record: in vivo. The gist of the method:
as §1

Data set [5] deals with T1, Nonstructural protein 5A (Hepatitis C virus). Put plainly: Inhibition of NS5A Q30R mutant in HCV genotype 1a infected in HuH7 replicon cells assessed as decrease in viral replication after 3 days by RT-PCR method. The settings on record: Hepatitis C virus subtype 1a. The format is cell-based.
Data set [6] has as its system Hepatitis C virus subtype 1a. Put plainly: Resistance ratio of EC90 for NS3 R155K mutant in HCV genotype 1a infected in HuH7 replicon cells to EC90 for NS5A in HCV genotype 1a infected in HuH7 replicon cells. It is filed as cell-based.
Data set [7] concerns Hepatitis C virus subtype 1a. As to the kind of experiment: Resistance ratio of EC90 for NS3 R155K/V36M double mutant in HCV genotype 1a infected in HuH7 replicon cells to EC90 for NS5A in HCV genotype 1a infected in HuH7 replicon cells. The format is cell-based.
Data set [8] has as its target T1, Nonstructural protein 5A (Hepatitis C virus). As to the kind of experiment: Inhibition of NS5A L31M mutant in HCV genotype 1b infected in HuH7 replicon cells assessed as decrease in viral replication after 3 days by RT-PCR method. The settings on record: Hepatitis C virus subtype 1b. The format is cell-based.
Data set [9] shares this target. Put plainly: Inhibition of NS5A A30K mutant in HCV genotype 3a infected in HuH7 replicon cells assessed as decrease in viral replication after 3 days by RT-PCR method. It is filed as cell-based. The note with it: Hepatitis C virus subtype 3a.
Data set [10] has the same target. Put plainly: Inhibition of NS5A L31V mutant in HCV genotype 4a infected in HuH7 replicon cells assessed as decrease in viral replication after 3 days by RT-PCR method. It is filed as cell-based. The settings on record: Hepatitis C virus subtype 4a.
Data set [11] can be described thus: Resistance ratio of EC90 for NS5A in HCV genotype 3a infected in HuH7 replicon cells to EC90 for NS5A in HCV genotype 1a infected in HuH7 replicon cells. The format is cell-based.

By EC90 is commonly meant the concentration needed for an effect of 90%. What is called Cmax is the highest concentration seen after dosing. The Tmax is the time at which the peak concentration occurs. Take `COC(=O)N[C@H](C(=O)N1CCC[C@H]1c1ncc(-c2cc(F)c3c(c2)O[C@@H](c2ccc(C4CC4)s2)n2c-3cc3cc(-c4cnc([C@@H]5CCCN5C(=O)[C@@H](NC(=O)OC)[C@@H]5CCOC(C)(C)C5)[nH]4)ccc32)[nH]1)C(C)C`: the EC90 in data set [1] is 0.0044 nM; in [2], 0.018 nM; in [5], 0.12 nM; in data set [8], 0.0016 nM; in [9], 0.018 nM; in data set [10], 0.0077 nM. This compound came in with a Cmax in data set [3] of 760 nM. Also, the Tmax in [4] was 2 h. The Ratio in data set [6] is less than 1; in data set [7], less than 1; in [11] it was 2.
